Laboratory results from the EternaBench riboswitch data.

Test system: MS2 coat protein
Assay: apparent Kd, MS2 coat protein; higher = weaker binding; RNA-MaP array; FMN 200 µM where present
In short: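 Green signal was scaled to red-channel RNA signal and control-cluster median Fmax, and the apparent Kd was taken as the median of filtered per-cluster binding-curve fits. The binding series used SNAP-549-labelled MS2 coat protein from 0.7 or 1.5 nM, doubling to 3 µM, on designs transcribed by stalled E. coli RNA polymerase on Illumina sequencing-chip clusters. Each series ran without and then with constant ligand in 100 mM Tris-HCl pH 7.5, 80 mM KCl, 4 mM MgCl2, BSA, DTT, yeast tRNA and Tween-20.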

[1] = designed as: ON switch for flavin mononucleotide, no ligand
[2] = ligand present: flavin mononucleotide, designed as: ON switch for flavin mononucleotide
[3] = designed as: OFF switch for flavin mononucleotide, no ligand
[4] = ligand present: flavin mononucleotide, designed as: OFF switch for flavin mononucleotide

Sequence	apparent Kd [1]	apparent Kd [2]	apparent Kd [3]	apparent Kd [4]
GCGAUUAAGUAGAAGGUACGUUAUAAGACAAUGUAAGGAUAUACUGACAUGAGGAUCACCCAUGUAAAAUUAGUUUACUGUCGC	7.34 nM	6.44 nM	–	–
UAAAAACAUGAGGAUCACCCAUGUGAAAAUAUGGGAGGAUAUACAAAGACGAGAGUCAAAGUAGAAGGCCUAAAAU	73.5 nM	24.5 nM	–	–
CACUGCAAUGUAGGAUAUCGACUGGAAUACAGUCGAGAAGGACAUGAGGAUCACCCAUGUCAUCCUAAUAAUAAAUAAGCAGUG	–	–	14.4 nM	19.5 nM
CGUUUGUGGCAACUAUCCUCACAUGAGGAUCACCCAUGUAGGGAGGAUAUGCAUUUAAAGAAGUGGCAGAAGGCCCUACACGAA	–	–	101 nM	89.5 nM
GGAAAGUGAGGAUAUGCAUAACAAAUACAAAGAGAAACAAAGCAGAAGGCACAUGAGGAUCACCCAUGUAAACA	–	–	24.9 nM	25 nM
ACUAAGCGAGGAUAUACUAACAAACCUCAAACAUACAUCAAACAUGAGGAUCACCCAUGUAGAAGGCGCAAACU	–	–	27.3 nM	37.6 nM
ACCUCACAUGAGGAUCACCCAUGUCAGGAUAUACGAAGGUAUAGCGCCGAAUACUGAAGUAGAAGGGACAGGCA	–	–	26.9 nM	76.9 nM
UUUAUUUUUACAGGAUAUCAUCUAUUUAACUCAUGCACAUGUUUACAUGAGGAUCACCCAUGUUUUGAGAAGGGUAUUGAAACA	246 nM	259 nM	–	–
AUGUUAUUGGAAGGAUAUAGUUUACUAUUCUAACAUGAGGAUCACCCAUGUAACCUUAUGUGUAUCUAGAAGGUCCAUAACUUA	–	–	54.6 nM	62.3 nM
CCGACAUGAGGAUAUCCAUCUGGAUCAGACUAGAUCCUGAUGGAGAAGGCACAUGAGGAUCACCCAUGUUACGG	–	–	373 nM	89.1 nM
UUAUUAUAUGUAGGAUAUGCAUAUUAUUAUUAUGCAGAAGGACAUGAGGAUCACCCAUGUAUAUUAUUAUUAUAUAUUAUGUAU	–	–	36.3 nM	61 nM
GGUCCAUCAUGAGGAUAUGGCACCUUAUUGGUGCCAGAAGGCAUGUCUAUAGACAUGAGGAUCACCCAUGUAAUAAAAUGGACC	571 nM	61.5 nM	–	–
AUCAGCGCGUCAGGAUAUACGUCACUGCGUCAGCAGUGUGGUAAGAUCACAUGAGGAUCACCCAUGUAGAAGGGACGAGCUGAU	–	–	12.8 nM	307 nM
UUUUAACAUGAGGAUCACCCAUGUGAGGAUAUCGAUAUUUUUAUUAAUAUUAAUAAAACGAGAAGGCACAUUUU	–	–	–	90.2 nM
AUGCUUCACACAGGAUAUACAUGAGGAUCACCCAUGUGUCCUAAGUAGCUGACACGAGCUACGCGGUAGAAGGGUGUGAAGCAU	–	–	21.6 nM	154 nM
AAGUAACAUGAGGAUCACCCAUGUGAGGUGAGCGUAGGAUAUCGAGGAGGAAGGGUGGAGCGAGAAGGACGAGAGG	362 nM	360 nM	–	–
GCUGUCGCAUGAGGAUAUGGUCAGCUUUGCUGACCAGAAGGCAUGUCAAUAGACAUGAGGAUCACCCAUGUAGUAAAGGCGGCU	380 nM	37.8 nM	–	–
GGAGCAACAUGAGGAUCACCCAUGUAGGAUAUCGCUAUUGUAAUCAUGAAACAUGAUUACAAUAGCGAGAAGGACAUAUGCUCC	–	–	6.02 nM	9.16 nM
AAAUUACAUGAGGAUCACCCAUGUUUAAAAAAUAUAGGAUAUGUAAAAAAAAAAAAAAAAACAGAAGGGUAAAAAA	44.8 nM	42 nM	–	–

Sequence	apparent Kd [1]	apparent Kd [2]	apparent Kd [3]	apparent Kd [4]
CCAUCGAGUGUGAGGAUAUGCUGUUCGAAAGAGCAGCAGAAGGCACAUGAGGAUCACCCAUGUGGAUACGGUGG	–	–	29.1 nM	212 nM
CUUCGUAUAGAGGAUAUAGGUUACUUCGGUAUCCUAGAAGGCUGUACAUGAGGAUCACCCAUGUACUUCAGAUC	–	–	11.2 nM	16.9 nM
GCUGGGUAGGCAGGAUAUCCUCGCGCAAACACAUGAGGAUCACCCAUGUACACAAAACGUGAUAUGGAGAAGGGCUGACCCACA	33.2 nM	6.68 nM	–	–
CUGGGAUCAGUAGGAUAUGCCGGACAUGAGGAUCACCCAUGUAAGGCGUGCUUCCCUCACGUGCGGCAGAAGGGCUGCGUCACU	–	–	43.4 nM	40 nM
AUUUAGUGCGAGAAGGCGUGGUCACAUGAGGAUCACCCAUGUCAGUACACGAGGAUAUCGUUUCGCUGUGUAAACACAAGCGAC	40.3 nM	6.15 nM	–	–
CUGUAUGAUGUAGGAUAUACAAUAAUAUUGUUAGUAGAAGGACAUGAGGAUCACCCAUGUAAAUUAAUUUUAAUUAUUUUUGCG	–	–	47.2 nM	36.6 nM
UAUGUGUCAGGAUAUUAGUAGUGUGUGGAUACAUAUAUUGCUGAGAAGGGACAUGAGGAUCACCCAUGUACCUU	–	–	16.2 nM	17.5 nM
AGCUGGAGAGGAUAUACGUAGGAAAAAAAAGUCUGAUCACUACAUGAGGAUCACCCAUGUAGAAGGCUCUGGCA	–	–	21.2 nM	62.2 nM
CAGUUCUGAGGAUAUCCAUCCUCCUACAUGAGGAUCACCCAUGUUUCCCUCUGGGUUUUCGGAGAAGGCAGUUAUC	–	–	299 nM	547 nM
UAGCAUUGCCUUUGGUAGUGCCUUACAUGAGGAUCACCCAUGUAGGAUAUGGUAGGCUUUGCUUACCAGAAGGACAUGGUAAUU	–	–	52.9 nM	259 nM
GGAGCACGCACAGGAUAUCCGGCGGCGCUCGUCGGAGAAGGGUGACAUGAGGAUCACCCAUGUACGUGCAACUUAGUUUAAGAG	37.1 nM	29.6 nM	–	–
AGCAUGCUUGGGUAACCUGGCACAUGAGGAUCACCCAUGUGACAGGAUAUCGACGUAGAUGACGACGAGAAGGGUCUGAUGGGU	–	–	7.61 nM	12.3 nM
AAAUUGCUAGAGGAUAUCGGAUAGGAUUUAUUGCGAGAAGGCUGGACAUGAGGAUCACCCAUGUUCUGUUGGGA	–	–	23.9 nM	36.6 nM
CUUUUGUGAGGAUAUCAGUAUUAAAAAAAUAAAAUUACUACUGAGAAGGCACAUGAGGAUCACCCAUGUUCCUC	–	–	32.7 nM	168 nM
UUUUUACGAGGAUAUCGUUUUUUUCACAUGAGGAUCACCCAUGUUGUUUAUGUUUCGUUUCGAGAAGGCGUUUGUU	–	–	28.2 nM	22.1 nM
CGUCUAUGCCAGAAGGCAUAAAACAUGAGGAUCACCCAUGUCAAAGACAUGAGGAUAUGGCAUAGACGAAAAGUGCGAAAGCAC	17.9 nM	4.97 nM	–	–
AUUAUACAUGAGGAUCACCCAUGUAAUUAAUUAAUUAAGAUCUAGGAUAUCAGCUCGUUUAGAGCUGAGAAGGAGAUCACAUGU	30.1 nM	18.8 nM	–	–
CUGCUUCCCAGUUUGGUUAUUUAUACAGAAGGCCAUUCACAUGAGGAUCACCCAUGUCAAGUAAUGGAGGAUAUGUUAUUGUCG	6.64 nM	4.65 nM	–	–
UUUGGGUGGCUGGAGGAUAUUCUAGUGGUUACAUGAGGAUCACCCAUGUGUCGCGCGGUUCGCGAGGAGAAGGCUGGCGGCCGUU	166 nM	46.2 nM	–	–

Sequence	apparent Kd [1]	apparent Kd [2]	apparent Kd [3]	apparent Kd [4]
GUUAGACAUGAGGAUCACCCAUGUGAGGAUAUGAUGUGAAUAAAUAAUUAAUUAAGUAUCAGAAGGCACAUAUG	–	–	129 nM	149 nM
GGAUGACAUAGUCAUCCUUAACGAACAUGAGGAUCACCCAUGUAGGAUAUGCUACUCAAAGAGUAGCAGAAGGGUAUGUGUCUU	–	–	53.6 nM	56.3 nM
GCACGGAAAGGAUAUGCACGGCUAGCUCGCGUUUUUGUGUGACAUGAGGAUCACCCAUGUAGAAGGUUCAGUGG	–	–	68 nM	71.8 nM
UAAGGACAUGAGGAUCACCCAUGUGAGGAUAUGCUCUACGAACGUUUAUUUAUGAGAAGCAGAAGGCACAUUUU	–	–	99.8 nM	156 nM
ACAUACUCUCGAGGAUAUCGUAUGGAAAAGAAACGAGAAGGCGAAUGUUAAUUUCUAAUACAUGACAUGAGGAUCACCCAUGUA	30.4 nM	27.3 nM	–	–
AUCAGCUCGUCAGGAUAUACGUCACUGCGUCAGCAGUGUGGUAAGAUCACAUGAGGAUCACCCAUGUAGAAGGGACGAGCUGAG	–	–	14.1 nM	284 nM
UCUGUCCUUGUCAGGAUAUCGAUGGUAAGACCAUGCGAGAAGGGACAUGAGGAUCACCCAUGUUCGACCUGGGU	–	–	176 nM	222 nM
UUGGACGUCGUAGGAUAUGUAGGAUAUUCCUACAUGAGGAUCACCCAUGUUGACAUGGAAGAAGGACAGAAGGACGAUAUCCAU	289 nM	5.01 nM	–	–
AUCAGCUCGUCAGGAUAUACGUCACUGCGUGAGCAGUGUGGUAAGAUCACAUGAGGAUCACCCAUGUAGAAGGGACGAGCUGAU	–	–	13.6 nM	271 nM
AAUAACAGAGGAUAUACUGUUUUAUGUGUUUAUUGUUUUAAACAUGAGGAUCACCCAUGUAGAAGGCUGAAUGA	–	–	43.8 nM	41.9 nM
GCACAUGGCAUAGGAUAUAGAGCUUUAGUUUAUAUAGGUAGUUGGACUUAACUAGAAGGAUGGUACAUGAGGAUCACCCAUGUU	20.6 nM	17.4 nM	–	–
UUCAUUAACAUGAGGAUCACCCAUGUUGGCCAGUCUCACACCAGAAGGCACGUUGAGCACAGCAGUGAGGAUAUGGGUGACAUA	236 nM	223 nM	–	–
GCCCGAUCCACGUUGGGCCCAGACAGAAGGGCACACGGUCUAAGUCACAUGAGGAUCACCCAUGUGCAGGAUAUGUCUCGACUC	–	–	7.63 nM	25.9 nM
CUGUGACGGUGCGCAAGUGGACGUAGAAGGGUCACAUGAGGAUCACCCAUGUGGGCCUGCUAUUGACAGGAUAUACGUUCGUAC	–	–	5.28 nM	5 nM
GUUGUGUCAGGAUAUACGUUUGUUUUUUUUUUUGUUGUUUAGUAGAAGGGACAUGAGGAUCACCCAUGUUUGUU	–	–	25.7 nM	28.2 nM
CCUCAGUAAGGAUAUCAGCUUAUAAGGUUGGUAAUGAGAGCUGAGAAGGUACAUGAGGAUCACCCAUGUUAGUU	–	–	27.1 nM	95.7 nM
GCGUGUAUAAGAUUUAUAAAACAGUCAGAAGGUGAUAAGACGACAUGAGGAUCACCCAUGUAAUUCAAGGAUAUGAUAAUACGC	53.8 nM	13.3 nM	–	–
CUCAUGUAAGGAUAUCAGUAGUAAAAAAAUAAAAUUACUACUGAGAAGGUACAUGAGGAUCACCCAUGUCCUUC	–	–	96.1 nM	56.2 nM
